In test [1] the test system is Stomach. The experiment in a line: Reversal of inhibition of electrical field stimulation-induced neurogenic contractions in New Zealand white rabbit gastric fundus smooth muscle in presence of glibenclamide. The class given is functional, Oryctolagus cuniculus.
For test [2], the system named is Stomach. The experiment in a line: Inhibition of electrical field stimulation-induced neurogenic contractions in New Zealand white rabbit gastric fundus smooth muscle. The class given is functional, Oryctolagus cuniculus.
Test [3] has as its system Stomach. The experiment in a line: Myorelaxant activity against noradrenaline-induced contractions in New Zealand white rabbit gastric fundus smooth muscle. The class given is functional, Oryctolagus cuniculus. The method, boiled down:
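Longitudinal fundus strips (15-20 mm x 2 mm) were equilibrated 60 min at 1 g basal tension in Krebs-Henseleit solution, with the solution changed every 15 min. L-NAME 10^-4 M and indomethacin 10^-5 M were added 20 min before precontraction. Strips were precontracted with noradrenaline 10^-5 M. Compounds in DMSO were added cumulatively, each step after a plateau. pD2 and Em (at 3 x 10^-4 M) are mean ± S.E., n = 6.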

Test [4] relates to Stomach. In words: Myorelaxant activity against noradrenaline-induced contractions in New Zealand white rabbit gastric fundus smooth muscle in presence of glibenclamide. Type of test: functional, tissue-based. The following applies: Oryctolagus cuniculus.
Test [5] concerns Stomach. In words: Inhibition of neostigmine-induced neurogenic contractions in New Zealand white rabbit gastric fundus smooth muscle. The class given is functional, tissue-based. The conditions noted are these: Oryctolagus cuniculus. The method, boiled down:
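Longitudinal gastric fundus strips (about 15–20 mm × 2 mm) from New Zealand white rabbits (2.5–3 kg), taken after i.v. pentobarbital. Strips were held in Krebs–Henseleit organ baths at 1 g basal tension and equilibrated 60 min. Contractions were evoked by electrical field stimulation through platinum electrodes (1 ms pulses, 60 V, 8 Hz) with neostigmine 10^-6 M. Compounds were dissolved in DMSO.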

The source made the active and inactive calls. No cut-off for these calls is given here.

Here are results for 3 molecules from ChEMBL document CHEMBL1149791, “Evaluation of myorelaxant activity of 7-substituted hexahydroquinoline derivatives in isolated rabbit gastric fundus” (2008).

Broadly, the Emax is the maximal effect, on the per cent scale that the assay sets.

`CC(N/C(=N\C#N)Nc1ccncc1)C(C)(C)C` (centres undefined) [PINACIDIL ANHYDROUS]: the “inhibition (INH)” value in the test with Stomach [1] is 32.18%. The pD2 in the test on Stomach [2] was 7.49; in the test on Stomach [3] it was 5.03. Besides, the Emax in the test with Stomach [2] (Oryctolagus cuniculus, Stomach) worked out at 76.3%; with Stomach [3] (Oryctolagus cuniculus, Stomach), 71.2%. For the same molecule, the result with Stomach [4] was Active.
In the case of `CN1[C@@H]2CC[C@H]1CC(OC(=O)[C@H](CO)c1ccccc1)C2` (some centres undefined), the result in the test with Stomach [5] and in the test on Stomach [2] (Oryctolagus cuniculus) was Active.
Consider `NC1=N[C@H](O)[C@H]2[C@H]3O[C@]4(O)O[C@@H]([C@@H](O)[C@@]2(N1)[C@@H]4O)[C@]3(O)CO`, for which the outcome in the test with Stomach [2] (Oryctolagus cuniculus) was Active.
